According to ChEMBL document CHEMBL1140415, “Synthesis, anti-HIV activity, and metabolic stability of new alkenyldiarylmethane HIV-1 non-nucleoside reverse transcriptase inhibitors” (J Med Chem, 2005):

Columns and labels:
[1] = test system: CEM-SS; experiment: Cytotoxic concentration against mock infected in CEM-SS cells; assay type: functional; settings: Homo sapiens
Procedure, shortened: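 Mock-infected CEM-SS cells, tested alongside the HIV-1 RF cytoprotection (MTS) assay. Data come from triplicate tests.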

[2] = test system: Human immunodeficiency virus 1; experiment: In vitro anti-HIV activity against HIV-1RF infected in CEM-SS cells using MTS cytoprotection assay; assay type: functional, organism-based; settings: Human immunodeficiency virus 1, CEM-SS
[3] = molecular target: Human immunodeficiency virus type 1 reverse transcriptase (Human immunodeficiency virus 1, UniProt Q72547); experiment: Inhibition of recombinant HIV-1 reverse transcriptase activity
[4] = In vitro hydrolytic stability in rat plasma, expressed as t1/2; assay type: ADME, cell-free
Procedure, shortened: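 1,1-Diphenylethylene (2.1–5.1 mg) or benzophenone (2.1 mg) served as internal standard. Hydrolysis of the methyl ester was followed, and t1/2 is given in min ± SD from triplicate tests.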

[5] = test system: Human immunodeficiency virus 2; experiment: In vitro anti-HIV activity against HIV-2ROD infected in MT-4 cells using MTT assay; assay type: functional, organism-based; settings: Human immunodeficiency virus 2, MT4
Procedure, shortened: (§1)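 MT-4 cells infected with HIV-1 strain IIIB or HIV-2 strain ROD. Protection from viral cytopathicity was read by MTT. Triplicate tests.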

[6] = test system: MT4; experiment: Cytotoxic concentration against mock infected in MT-4 cells; assay type: functional; settings: Homo sapiens
Procedure, shortened: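 Uninfected (mock-infected) MT-4 cells, run alongside the MTT antiviral assay. Triplicate tests.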

[7] = test system: Human immunodeficiency virus 1; experiment: In vitro anti-HIV activity against HIV-1 IIIB infected in MT-4 cells using MTT assay; assay type: functional, organism-based; settings: Human immunodeficiency virus 1, MT4; procedure, shortened: as §1
[8] = In vitro hydrolytic stability in rat plasma, expressed as t1/2; Not hydrolyzed; assay type: ADME, cell-free
Procedure, shortened: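 Compounds (4.3–9.3 mg) were incubated in rat plasma in vitro. 1,1-Diphenylethylene (2.1–5.1 mg) or benzophenone (2.1 mg) served as internal standard. Hydrolysis of the methyl ester was followed, and t1/2 is given in min ± SD from triplicate tests.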

SMILES | CC50 [1] | EC50 [2] | IC50 [3] | half-life [4] | EC50 [5] | CC50 [6] | EC50 [7] | T1/2 [8]
COC(=O)CCC/C=C(/c1ccc(OC)c(OC)c1)c1cc(C)c(OC)c(C(=O)OC)c1 | 1.14 µM | 0.21 µM | 0.074 µM | – | – | – | – | –
COC(=O)c1cc(C(=CCCN2CCOC2=O)c2cc(Br)c(OC)c(C(=O)OC)c2)cc(Br)c1OC | – | 0.02 µM | – | – | – | – | – | –
COC(=O)CCC/C=C(/c1cc(Cl)c(OC)c(C(=O)OC)c1)c1cc(Cl)ccc1OC | 9.3 µM | > 100 µM | > 100 µM | 46.2 s | > 5.41 µM | 5.41 µM | > 5.41 µM | –
COC(=O)CCC/C=C(/c1cc(C)c(OC)c(C(=O)OC)c1)c1cc(Cl)ccc1OC | 15.5 µM | > 100 µM | > 100 µM | 58.8 s | > 13.8 µM | 13.8 µM | > 13.8 µM | –
COC(=O)CCC/C=C(/c1cc(F)cc(C(F)(F)F)c1)c1cc(C)c(OC)c(C(=O)OC)c1 | 12 µM | 7.3 µM | 55.3 µM | 261 s | 10.6 µM | 113 µM | 2.54 µM | –
COC(=O)CCC/C=C(\c1cccc(C#N)c1)c1cc(Cl)ccc1OC | 16.3 µM | 7 µM | 7.58 µM | 25.2 s | > 67.6 µM | ≥ 45.2 µM | 9.11 µM | –
COC(=O)CCC/C=C(\c1cc(C)c(OC)c(C(=O)OC)c1)c1cc(Cl)ccc1OC | 8.3 µM | > 100 µM | > 100 µM | 28.2 s | > 14.5 µM | 18.8 µM | > 18.8 µM | –
COC(=O)CCC/C=C(\c1cc(F)cc(C(F)(F)F)c1)c1cc(Cl)c(OC)c(C(=O)OC)c1 | 16.1 µM | > 100 µM | > 100 µM | – | – | – | – | –
COc1ccc(/C(=C\CCN2CCOC2=O)c2cc(F)cc(C(F)(F)F)c2)cc1OC | 14.5 µM | > 100 µM | 97.8 µM | – | > 13.4 µM | 18.5 µM | > 18.5 µM | Not hydrolyzed
COc1ccc(/C(=C\CCN2CCOC2=O)c2cc(F)ccc2C(F)(F)F)cc1OC | 26.7 µM | > 100 µM | > 100 µM | – | – | – | – | Not hydrolyzed
COC(=O)CCC/C=C(/c1cc(C)c2on(C)c(=O)c2c1)c1cc(Cl)ccc1OC | 13 µM | > 100 µM | 8.2 µM | 28.8 s | > 28.8 µM | > 28.8 µM | > 28.8 µM | –
COC(=O)CCC/C=C(\c1cc(F)cc(C(F)(F)F)c1)c1cc(C)c2on(C)c(=O)c2c1 | 16.8 µM | > 100 µM | > 100 µM | 52.2 s | > 43.2 µM | 39.8 µM | > 35.7 µM | –
COC(=O)CCC/C=C(\c1cccc(C#N)c1)c1cc(C)c(OC)c(C(=O)OC)c1 | 23.3 µM | > 100 µM | 0.84 µM | 42.6 s | > 169 µM | 153 µM | 12.8 µM | –
COC(=O)CCC/C=C(\c1cccc(C#N)c1)c1cc(C)c2onc(OC)c2c1 | 0.8 µM | > 100 µM | 5.7 µM | 87.6 s | > 5.63 µM | 4.69 µM | > 2.05 µM | –
COC(=O)c1cc(/C(=C\CCN2CCOC2=O)c2cc(F)cc(C(F)(F)F)c2)cc(C)c1OC | 15 µM | 8.3 µM | 15.7 µM | 563 s | > 22.6 µM | 24.7 µM | 9.6 µM | –
COC(=O)CCC/C=C(\c1cccc(C#N)c1)c1cc(Cl)c(OC)c(C(=O)OC)c1 | 20.2 µM | 7.1 µM | 0.75 µM | 26.4 s | – | 213 µM | 8.55 µM | –
COC(=O)c1cc(/C(=C\CCN2CCOC2=O)c2ccc(OC)c(OC)c2)cc(C)c1OC | 0.49 µM | > 100 µM | 1 µM | 346 s | > 1.05 µM | 1.05 µM | > 1.05 µM | –
COC(=O)c1cc(C(=CCCN2CCOC2=O)c2ccc(OC)c(OC)c2)cc(C)c1OC | 4.79 µM | > 100 µM | > 100 µM | 47.4 s | > 35.4 µM | 82.5 µM | > 33.8 µM | –
COC(=O)CCC/C=C(\c1cc(F)cc(C(F)(F)F)c1)c1cc(C)c2onc(OC)c2c1 | – | – | 0.9 µM | – | – | – | – | –
COC(=O)CCC/C=C(\c1cc(F)cc(C(F)(F)F)c1)c1cc(C)c(OC)c(C(=O)OC)c1 | > 5 µM | > 5 µM | > 100 µM | – | > 5.89 µM | 5.7 µM | > 5.51 µM | –
